Where “and” joins values, the source holds several entries; their conditions need not be identical. Equal values may be shown once.
Legend:
Rattus norvegicus [1] = assay: Compound was evaluated for diuretic activity determined by the ability to induce electrolytic excretion (K+) at a time period of 0-5 hr for dose 3 mg/kg; assay type: functional, Urine
Summary of the method: (§1)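 Female Sprague-Dawley rats weighing 160-170 g were dosed orally at 3, 9, 27 or 81 mg/kg, housed three per cage, with three cages per dose. Urinary Na+, K+ and Cl- (mequiv × 100) and urine volume (mL) were measured over 0-5 h and 0-24 h after dosing. A placebo group was run alongside.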

Rattus norvegicus [2] = assay: Compound was evaluated for diuretic activity determined by the ability to induce electrolytic excretion (Cl-) at a time period of 0-24 hr for dose 27 mg/kg; assay type: functional, Urine; summary of the method: as §1
Rattus norvegicus [3] = assay: Urine volumes was determined in Sprague-Dawley rats at time period of 0-5 hours at 27 mg/kg; assay type: functional
Summary of the method: (§2)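 Female Sprague-Dawley rats (160-170 g) were dosed orally at 3-81 mg/kg, with a placebo group. Housing was three rats per cage and three cages per dose. Urinary Na+, K+ and Cl- (mequiv × 100) and urine volume were measured over 0-5 h and 0-24 h.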

Rattus norvegicus [4] = assay: Compound was evaluated for diuretic activity determined by the ability to induce electrolytic excretion (K+) at a time period of 0-24 hr for dose 81 mg/kg; assay type: functional, Urine; parameters: unit: mequiv × 100; summary of the method: as §1
Rattus norvegicus [5] = assay: Compound was evaluated for diuretic activity determined by the to induce electrolytic excretion (Cl-) at a time period of 0-24 hr for dose 81 mg/kg; assay type: functional, Urine; summary of the method: as §1
Rattus norvegicus [6] = assay: Compound was evaluated for diuretic activity determined by the ability to induce electrolytic excretion (K+) at a time period of 0-24 hr for dose 9 mg/kg; assay type: functional, Urine; summary of the method: as §1
Rattus norvegicus [7] = assay: Compound was evaluated for diuretic activity determined by the ability to induce electrolytic excretion (K+) at a time period of 0-5 hr for dose 27 mg/kg; assay type: functional, Urine; summary of the method: as §1
Rattus norvegicus [8] = assay: Compound was evaluated for diuretic activity determined by the ability to induce electrolytic excretion (Cl-) at a time period of 0-5 hr for dose 27 mg/kg; assay type: functional, Urine; summary of the method: as §1
Rattus norvegicus [9] = assay: Compound was evaluated for diuretic activity determined by the ability to induce electrolytic excretion (Na+) at a time period of 0-5 hr for dose 27 mg/kg; assay type: functional, Urine; summary of the method: as §1
Rattus norvegicus [10] = assay: Urine volumes was determined in Sprague-Dawley rats at time period of 0-5 hours at 9 mg/kg; assay type: functional; summary of the method: as §2
Rattus norvegicus [11] = assay: Urine volumes was determined in Sprague-Dawley rats at time period of 0-5 hours at 81 mg/kg; assay type: functional; summary of the method: as §2
Rattus norvegicus [12] = assay: Compound was evaluated for diuretic activity determined by the ability to induce electrolytic excretion (K+) at a time period of 0-5 hr for dose 81 mg/kg; assay type: functional, Urine; summary of the method: as §1
Rattus norvegicus [13] = assay: Compound was evaluated for diuretic activity determined by the ability to induce electrolytic excretion (Cl-) at a time period of 0-24 hr for dose 3 mg/kg; assay type: functional, Urine; summary of the method: as §1
Rattus norvegicus [14] = assay: Compound was evaluated for diuretic activity determined by the ability to induce electrolytic excretion (Cl-) at a time period of 0-5 hr for dose 3 mg/kg; assay type: functional, Urine; summary of the method: as §1
Rattus norvegicus [15] = assay: Compound was evaluated for diuretic activity determined by the ability to induce electrolytic excretion (Na+) at a time period of 0-24 hr for dose 81 mg/kg; assay type: functional, Urine; summary of the method: as §1
Rattus norvegicus [16] = assay: Compound was evaluated for diuretic activity determined by the ability to induce electrolytic excretion (Na+) at a time period of 0-24 hr for dose 27 mg/kg; assay type: functional, Urine; summary of the method: as §1
Rattus norvegicus [17] = assay: Compound was evaluated for diuretic activity determined by the ability to induce electrolytic excretion (Na+) at a time period of 0-24 hr for dose 3 mg/kg; assay type: functional, Urine; summary of the method: as §1
Rattus norvegicus [18] = assay: Compound was evaluated for diuretic activity determined by the ability to induce electrolytic excretion (Na+) at a time period of 0-5 hr for dose 3 mg/kg; assay type: functional, Urine; summary of the method: as §1
Rattus norvegicus [19] = assay: Compound was evaluated for diuretic activity determined by the ability to induce electrolytic excretion (K+) at a time period of 0-24 hr for dose 3 mg/kg; assay type: functional, Urine; summary of the method: as §1
Rattus norvegicus [20] = assay: Compound was evaluated for diuretic activity determined by the ability to induce electrolytic excretion (Cl-) at a time period of 0-5 hr for dose 9 mg/kg; assay type: functional, Urine; summary of the method: as §1
Rattus norvegicus [21] = assay: Compound was evaluated for diuretic activity determined by the ability to induce electrolytic excretion (Na+) at a time period of 0-5 hr for dose 9 mg/kg; assay type: functional, Urine; summary of the method: as §1
Rattus norvegicus [22] = assay: Compound was evaluated for diuretic activity determined by the ability to induce electrolytic excretion (Cl-) at a time period of 0-24 hr for dose 9 mg/kg; assay type: functional, Urine; summary of the method: as §1
Rattus norvegicus [23] = assay: Urine volumes was determined in Sprague-Dawley rats at time period of 0-5 hours at 3 mg/kg; assay type: functional; summary of the method: as §2
Rattus norvegicus [24] = assay: Compound was evaluated for diuretic activity determined by the ability to induce electrolytic excretion (K+) at a time period of 0-24 hr for dose 27 mg/kg; assay type: functional, Urine; summary of the method: as §1
Rattus norvegicus [25] = assay: Compound was evaluated for diuretic activity determined by the ability to induce electrolytic excretion (Na+) at a time period of 0-5 hr for dose 81 mg/kg; assay type: functional, Urine; summary of the method: as §1
Rattus norvegicus [26] = assay: Compound was evaluated for diuretic activity determined by the ability to induce electrolytic excretion (Na+) at a time period of 0-24 hr for dose 9 mg/kg; assay type: functional, Urine; summary of the method: as §1
Rattus norvegicus [27] = assay: Compound was evaluated for diuretic activity determined by the ability to induce electrolytic excretion (K+) at a time period of 0-5 hr for dose 9 mg/kg; assay type: functional, Urine; summary of the method: as §1
Rattus norvegicus [28] = assay: Compound was evaluated for diuretic activity determined by the ability to induce electrolytic excretion (Cl-) at a time period of 0-5 hr for dose 81 mg/kg; assay type: functional, Urine; summary of the method: as §1
Canis familiaris [29] = assay: Compound was evaluated for urinary levels (mg) after administration at time period
Rattus norvegicus [30] = assay: Compound was evaluated for diuretic activity determined by the ability to induce electrolytic excretion (Cl-) at a time period of 0-24 hr for dose 81 mg/kg; assay type: functional, Urine; summary of the method: as §1
Canis familiaris [31] = assay: Compound was evaluated for percentage recovery from urine after administration of 0.1 mg/kg dose; assay type: functional, organism-based; parameters: dose 0.1 mg/kg; details: Canis lupus familiaris
Summary of the method: (§3)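 Catheterized mongrel dogs (average 14-16 kg, 6 per group) were given oral doses of 0.1-1.0 mg/kg. Urine was collected at 0-6 h and 6-24 h. Each 1-mL aliquot was partitioned between saturated Na2CO3 and ethyl acetate, and the organic phase was back-extracted into 0.5 N HCl. Amiloride in the acid phase was read spectrofluorometrically (excitation 365 nm, emission 420 nm). Results are mean ± SD, with % recovery.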

Canis familiaris [32] = assay: Compound was evaluated for percentage recovery from urine after administration of 0.3 mg/kg dose; assay type: functional, organism-based; parameters: dose 0.3 mg/kg; details: Canis lupus familiaris; summary of the method: as §3
Rattus norvegicus [33] = assay: Urine volumes was determined at time period of 0-5 hours for dose 9 mg/kg; assay type: functional; summary of the method: as §2
Rattus norvegicus [34] = assay: Compound was evaluated for diuretic activity to induce electrolytic excretion (Cl-) at a time period of 0-24 hr for dose 3 mg/kg; assay type: functional, Urine; summary of the method: as §2
Rattus norvegicus [35] = assay: Urine volumes was determined at time period of 0-5 hours for dose 27 mg/kg; assay type: functional; summary of the method: as §2

Work on `CN(C)c1nc(N)c(-c2nc(N)[n+](C)o2)nc1Cl.[I-]` yielded a Diuretic effect (Rattus norvegicus [1]) of 2, a Diuretic effect (Rattus norvegicus [2]) of 209 and a Urine volume (Rattus norvegicus [3]) of 29 mL. For the same molecule, the Diuretic effect (Rattus norvegicus [4]) was 68, the Diuretic effect (Rattus norvegicus [5]) was 322 and the Diuretic effect (Rattus norvegicus [6]) was 97. The Diuretic effect (Rattus norvegicus [7]) was 6, the Diuretic effect (Rattus norvegicus [8]) was 56 and the Diuretic effect (Rattus norvegicus [9]) was 100. The Urine volume (Rattus norvegicus [10]) was 27 mL, the Urine volume (Rattus norvegicus [11]) was 31 mL and the Diuretic effect (Rattus norvegicus [12]) was 5. For the same molecule, the Diuretic effect (Rattus norvegicus [13]) was 153, the Diuretic effect (Rattus norvegicus [14]) was 37 and the Diuretic effect (Rattus norvegicus [15]) was 389. It also gave a Diuretic effect (Rattus norvegicus [16]) of 299, a Diuretic effect (Rattus norvegicus [17]) of 185 and a Diuretic effect (Rattus norvegicus [18]) of 55. It also gave a Diuretic effect (Rattus norvegicus [19]) of 114, a Diuretic effect (Rattus norvegicus [20]) of 35 and a Diuretic effect (Rattus norvegicus [21]) of 60. The Diuretic effect (Rattus norvegicus [22]) was 169, the Urine volume (Rattus norvegicus [23]) was 26 mL and the Diuretic effect (Rattus norvegicus [24]) was 62. For the same molecule, the Diuretic effect (Rattus norvegicus [25]) was 154, the Diuretic effect (Rattus norvegicus [26]) was 224 and the Diuretic effect (Rattus norvegicus [27]) was 2. The Diuretic effect (Rattus norvegicus [28]) was 95.
In the case of `N=C(N)NC(=O)c1nc(Cl)c(N)nc1N` [AMILORIDE], the Diuretic effect (Rattus norvegicus [1]) is reported as 5, the Urinary level (Canis familiaris [29]) is reported as 0.41 mg and the Diuretic effect (Rattus norvegicus [2]) is reported as 180. The Urine volume (Rattus norvegicus [3]) was 36 mL, the Diuretic effect (Rattus norvegicus [4]) was 47 and the Diuretic effect (Rattus norvegicus [30]) was 328. The Diuretic effect (Rattus norvegicus [6]) was 67, the Diuretic effect (Rattus norvegicus [7]) was 7 and the Diuretic effect (Rattus norvegicus [8]) was 105. For the same molecule, the Recovery (Canis familiaris [31]) was 41.4% and 40%, the Diuretic effect (Rattus norvegicus [9]) was 180 and the Urine volume (Rattus norvegicus [10]) was 33 mL. It also gave a Urine volume (Rattus norvegicus [11]) of 28 mL, a Diuretic effect (Rattus norvegicus [12]) of 6 and a Recovery (Canis familiaris [32]) of 29.3%. For the same molecule, the Diuretic effect (Rattus norvegicus [14]) was 90, the Diuretic effect (Rattus norvegicus [15]) was 458 and the Diuretic effect (Rattus norvegicus [33]) was 1. It also gave a Diuretic effect (Rattus norvegicus [16]) of 206, a Diuretic effect (Rattus norvegicus [17]) of 153 and a Diuretic effect (Rattus norvegicus [18]) of 156. For the same molecule, the Diuretic effect (Rattus norvegicus [19]) was 83, the Diuretic effect (Rattus norvegicus [20]) was 96 and the Diuretic effect (Rattus norvegicus [21]) was 162. The Diuretic effect (Rattus norvegicus [22]) was 176, the Urine volume (Rattus norvegicus [23]) was 35 mL and the Diuretic effect (Rattus norvegicus [24]) was 82. The Diuretic effect (Rattus norvegicus [34]) was 139, the Diuretic effect (Rattus norvegicus [25]) was 158 and the Diuretic effect (Rattus norvegicus [26]) was 207. The Diuretic effect (Rattus norvegicus [27]) was 6, the Diuretic effect (Rattus norvegicus [35]) was 3.4 and the Diuretic effect (Rattus norvegicus [28]) was 93.
